The values below come from paper PMC8212709 (Clinical and Translational Science, 2021).

Molecules are shown by their SMILES. Where only a bound is given, the exact number is not on record here.

The target in one data set is BTK (Homo sapiens, UniProt Q06187). Kind of data set: BTK occupancy assay in whole blood cell lysates. In kind it is in vivo. An outline of the steps:
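Healthy subjects in SRD cohorts 1–4 (6 test compound, 2 placebo per cohort) took a single oral dose (0.1 mg starting dose, given as solution) or placebo while fasted. Unoccupied BTK in whole-blood cell lysates was captured by a biotin-modified covalent probe of the test compound. Occupancy was computed per postdose time up to 96 h as 100 − [100 × (BTK concentration ÷ predose BTK concentration)].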

Data set [1] in a line: Plasma pharmacokinetics of TAK‐020. In kind it is in vivo, human (healthy subjects). The note with it: for half-life / Tmax: human, plasma. Put shortly: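 In the MRD part, healthy subjects took oral test compound q.d. (3.75–60 mg) or placebo, with sampling on days 1 and 9. Plasma levels were measured by validated HPLC-MS/MS (LLOQ 0.10 ng/mL). Noncompartmental parameters used actual sampling times, with geometric mean and %CV for Cmax and AUC. Accumulation ratios were based on Cmax and AUC24, plus the LS-mean ratio AUC24 (day 9):AUC∞ (day 1).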

The conditions of data set [2]: rat, most sensitive toxicological species; nonclinical, no reference given; cited from earlier work.

Chain of BTK (Q06187 whole entry): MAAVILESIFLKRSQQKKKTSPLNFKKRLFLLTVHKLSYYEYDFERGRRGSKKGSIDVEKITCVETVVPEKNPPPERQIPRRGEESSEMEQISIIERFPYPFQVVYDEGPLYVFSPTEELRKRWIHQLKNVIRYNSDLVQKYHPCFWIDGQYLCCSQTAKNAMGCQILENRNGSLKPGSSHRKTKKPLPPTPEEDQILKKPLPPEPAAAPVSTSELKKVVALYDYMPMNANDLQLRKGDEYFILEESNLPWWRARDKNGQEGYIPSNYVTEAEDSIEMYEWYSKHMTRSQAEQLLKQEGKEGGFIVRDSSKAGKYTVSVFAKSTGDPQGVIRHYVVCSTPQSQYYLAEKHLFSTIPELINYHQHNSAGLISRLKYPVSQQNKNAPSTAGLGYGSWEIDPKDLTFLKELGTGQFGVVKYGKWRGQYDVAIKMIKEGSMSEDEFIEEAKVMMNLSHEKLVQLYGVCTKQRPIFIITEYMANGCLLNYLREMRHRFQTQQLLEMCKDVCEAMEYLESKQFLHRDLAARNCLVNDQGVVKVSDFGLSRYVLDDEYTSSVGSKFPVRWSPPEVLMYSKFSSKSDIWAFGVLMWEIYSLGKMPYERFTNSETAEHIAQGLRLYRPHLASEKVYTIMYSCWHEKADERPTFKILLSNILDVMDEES

For the compound `C=CC(=O)N1CC[C@H](Oc2nc(-c3n[nH]c(=O)[nH]3)cc3ccccc23)C1` [TAK‐020], the “duration of BTK occupancy > 70%” value on BTK (SRD, 2.5‐mg and 4.4‐mg doses, longest duration investigated) is more than 96 h. Further, the “BTK occupancy, maximum and sustained” value at BTK (SRD, single doses ≥ 2.5 mg (2.5‐mg and 4.4‐mg), blood) was more than 70%. Also, the “duration of > 80% BTK occupancy” value on BTK (single doses of 2.5 and 4.4 mg, postdose) was 72 h. Moreover, the “BTK occupancy (%) of TAK‐020 binding sites” value on BTK (single doses of 2.5 and 4.4 mg, up to 72 hours postdose) is more than 80%. The “duration of BTK saturation” value at BTK (single doses ≥2.5 mg) was more than 24 h. In addition, the “least‐squares means ratio of AUC24 (day 9):AUC∞ (day 1)” value in data set [1] (MRD) is on record as “near unity”. In addition, the “accumulation ratio based on AUC24 (Rac(AUC24)), geometric mean” value in data set [1] (MRD 3.75 to 60 mg q.d.) is listed as “near unity”. Besides, the “accumulation ratio based on Cmax (Rac(Cmax)), geometric mean” value in data set [1] (MRD 3.75 to 60 mg q.d.) was “near unity”. The “steady‐state systemic exposure (mean dose‐normalized Cmax and AUC24) vs dose” value in data set [1] (MRD, days 1 and 9) is “dose‐proportional manner up to 60 mg”. Moreover, the half-life in data set [1] (oral, 3.75 mg, mean t1/2z, MRD, 3.75‐mg dose, day 1) is 2.59 h; in data set [1] (oral, 3.75 mg, mean t1/2z, MRD, 3.75‐mg dose, day 9 after q.d. dosing), 2.15 h; in data set [1] (oral, 60 mg, mean t1/2z, MRD, 60‐mg dose, day 1), 6.3 h; in data set [1] (oral, 60 mg, mean t1/2z, MRD, 60‐mg dose, day 9 after q.d. dosing) it was 5.46 h; in data set [1] (oral, half‐life, doses ≥ 2.5 mg (abstract)), 3 to 9 h; in data set [1] (oral, mean half‐life in plasma, q.d. dosing), 2 to 6 h. The time to peak (Tmax) in data set [1] (oral, median Tmax, MRD 3.75 to 60 mg, after a single dose on day 1) fell in the range of 0.5 to 0.75 h; in data set [1] (oral, median Tmax, MRD 3.75 to 60 mg, day 9 after q.d. dosing), 0.75 to 1 h; in data set [1] (po, median time to maximum plasma concentration (Tmax), single and multiple doses (abstract)), 0.75 to 1 h. Moreover, in data set [2], the “no observed adverse effect level exposure limit (total AUC)” value was 63 ng·h/mL.

For orientation: half-life means the time needed for the level to fall by half in the phase considered. The low end stands for fast loss, the high end for slow loss. As a reminder, the Tmax is the time at which the peak concentration occurs.
